Experimental data: ChEMBL document CHEMBL4706770, “SD-91 as A Potent and Selective STAT3 Degrader Capable of Achieving Complete and Long-Lasting Tumor Regression” (ACS Med Chem Lett, 2021)
Calls of active or inactive are those of the source. The calls are words filed in the database; no cut-off is given here.

Columns and labels:
[1] = target: T1, Signal transducer and activator of transcription 5B (Homo sapiens, UniProt P51692); assay: Binding affinity to human recombinant STAT5B assessed as dissociation constant incubated for 15 mins by biolayer interferometry
T1 sequence (P51692 whole entry): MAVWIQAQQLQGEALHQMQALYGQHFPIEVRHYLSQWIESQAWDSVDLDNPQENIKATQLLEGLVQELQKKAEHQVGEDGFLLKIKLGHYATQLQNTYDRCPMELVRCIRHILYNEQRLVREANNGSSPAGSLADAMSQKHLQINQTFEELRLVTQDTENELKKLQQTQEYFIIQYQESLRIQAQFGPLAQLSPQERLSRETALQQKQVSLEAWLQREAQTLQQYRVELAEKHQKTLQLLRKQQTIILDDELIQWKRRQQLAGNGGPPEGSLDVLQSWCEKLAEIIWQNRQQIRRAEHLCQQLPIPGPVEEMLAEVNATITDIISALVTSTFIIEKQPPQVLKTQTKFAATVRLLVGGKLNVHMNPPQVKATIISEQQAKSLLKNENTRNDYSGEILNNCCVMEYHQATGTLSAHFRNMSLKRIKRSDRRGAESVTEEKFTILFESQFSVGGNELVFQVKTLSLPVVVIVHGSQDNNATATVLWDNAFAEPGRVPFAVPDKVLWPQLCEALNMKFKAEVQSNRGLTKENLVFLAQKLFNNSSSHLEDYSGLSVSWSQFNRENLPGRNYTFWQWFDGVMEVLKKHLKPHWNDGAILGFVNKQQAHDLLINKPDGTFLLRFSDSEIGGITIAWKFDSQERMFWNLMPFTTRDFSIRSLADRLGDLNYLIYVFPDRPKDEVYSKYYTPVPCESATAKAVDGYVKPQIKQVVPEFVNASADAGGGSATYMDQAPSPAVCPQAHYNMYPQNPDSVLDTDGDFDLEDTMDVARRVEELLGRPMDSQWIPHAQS
Method in brief: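 Biolayer interferometry with recombinant human STAT1, STAT2, STAT3, STAT4, STAT5A, STAT5B or STAT6 proteins containing their SH2 domain. Compound run in 2× serial dilutions from 200 nM. Kd taken from steady-state fitting of equilibrium responses against concentration using a 1:1 binding model.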

Mus musculus [2] = assay: In vivo induction of STAT3 degradation in SCID mouse xenografted with human MOLM16 cells assessed as reduction in phosphorylated STAT3 level in tumor tissue at 50 mg/kg, iv measured after 24 hrs by immunoblotting analysis; type: functional, organism-based
Method in brief: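 SCID mice bearing MOLM-16 or SU-DHL-1 xenografts given a single iv dose of 50 mg/kg or dosing vehicle. Tumor lysates immunoblotted for p-STAT3 Y705 and total STAT3 at time points up to 48 h (MOLM-16) and 24 h (SU-DHL-1).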

[3] = target: T2, Signal transducer and activator of transcription 3 (Homo sapiens, UniProt P40763); assay: Induction of STAT3 degradation in human MOLM-16 cells for 4 hrs by western blot analysis; type: cell-based; settings: molm16
Method in brief: (§1)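 Cells treated 4 h with compounds across 25 nM to 100 μM; STAT proteins detected by Western blot with GAPDH as loading control; STAT3 DC50 estimated by densitometry of STAT3 relative to GAPDH. Applies to MOLM-16 for all STATs, and to SU-DHL-1 and SUP-M2 for STAT3.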

[4] = target: T2, Signal transducer and activator of transcription 3; assay: Induction of STAT3 degradation in human SUP-M2 cells incubated for 4 hrs by western blot analysis; type: cell-based; method in brief: as §1
[5] = target: T2, Signal transducer and activator of transcription 3; assay: Induction of STAT3 degradation in human MOLM-16 cells assessed as decrease in STAT3 level at 1 uM incubated for 4 hrs by proteomic analysis; type: cell-based; settings: MOLM16
Method in brief: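 MOLM-16 cells treated with 1 or 10 μM for 4 h. Protein levels measured by quantitative proteomics across more than 7000 proteins.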

[6] = Stability of the compound in PEG400/phosphate buffer saline measured upto 100 hrs by LC/MS/MS analysis; type: physicochemical
Method in brief: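 Compound incubated at room temperature in dosing vehicle (10% PEG400/90% phosphate buffered saline); percentages of parent and conversion products determined at time points up to 96 h.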

Mus musculus [7] = assay: In vivo induction of STAT3 degradation in SCID mouse xenografted with human MOLM16 cells assessed as reduction in STAT3 in tumor tissue at 50 mg/kg, iv measured after 24 hrs by immunoblotting analysis; type: functional, organism-based
Method in brief: (§2)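 SCID mice bearing MOLM-16 tumors given a single iv dose of 50 mg/kg or dosing vehicle. Tumor lysates immunoblotted for STAT3, STAT1 and STAT6 at time points from 1 h to at least 24 h.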

[8] = target: Protein cereblon/Signal transducer and activator of transcription 4 (Homo sapiens) (UniProt Q96SW2+Q14765); assay: Protac activity at CRBN/STAT4 in human SUP-M2 cells assessed as STAT4 degradation at 0.25 to 100 uM incubated for 4 hrs by Western blot analysis; type: cell-based; settings: SUPM2, dose 0.25-100 µM
[9] = target: T3, Protein cereblon/Signal transducer and activator of transcription 1-alpha/beta (Homo sapiens) (UniProt P42224+Q96SW2); assay: Protac activity at CRBN/STAT1 in human SU-DHL-1 cells […] at 0.25 to 100 uM incubated for 4 hrs by Western blot analysis; type: cell-based; settings: dose lower 0.25 µM
[10] = (§3) Drug uptake in SCID mouse xenografted with human MOLM16 cells assessed as (2-(((5S,8S,10aR)-8-(((S)-5-amino-1-(benzhydrylamino)-1,5-dioxopentan-2-yl)carbamoyl)-3-(8-(2-(2,6-dioxopiperidin-3-yl)-1-oxoisoindolin-4-yl)oct-7-yno yl)-6-oxodecahydropyrrolo[1,2-a][1,5]diazocin-5-yl)carbamoyl)-1H-indole-5-carbonyl)phosphonic acid level in tumor tissue at 50 mg/kg, iv measured after 24 hrs by LC-MS/MS; type: ADME, organism-based; settings: in vivo
Method in brief: (§4)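 SCID mice bearing MOLM-16 xenografts given a single iv dose of 50 mg/kg. Concentrations of parent and hydrolysis product measured in plasma (ng/mL) and tumor tissue (ng/g) at 1, 6 and 24 h.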

[11] = Drug metabolism in complete cell culture medium assessed as (2-(((5S,8S,10aR)-8-(((S)-5-amino-1-(benzhydrylamino)-1,5-dioxopentan-2-yl)carbamoyl)-3-(8-(2-(2,6-dioxopiperidin-3-yl)-1-oxoisoindolin-4-yl)oct-7-ynoyl)-6-oxodecahydropyrrolo[1,2-a][1,5]diazocin-5-yl)carbamoyl)-1H-indole-5-carbonyl)phosphonic acid after 2 hrs
Method in brief: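 Parent compound incubated in the cell culture medium used for the cellular assays, with or without cells, at 37 °C. Percentages of the hydrolysis product and the glutarimide ring-opened product measured at time points up to 96 h.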

[12] = target: T3, Protein cereblon/Signal transducer and activator of transcription 1-alpha/beta (Homo sapiens); assay: In vivo protac activity at CRBN/STAT1 degradation in SCID mouse xenografted with human MOLM16 cells assessed as reduction in STAT1 in tumor tissue at 50 mg/kg, iv measured after 24 hrs by immunoblotting analysis; type: functional, organism-based; method in brief: as §2
[13] = target: Protein cereblon/Signal transducer and activator of transcription 3 (Homo sapiens, UniProt P40763+Q96SW2); assay: Protac activity at CRBN/STAT3 in human SU-DHL-1 cells assessed as degradation of STAT3 incubated for 4 hrs by western blot analysis; type: cell-based; method in brief: as §1
[14] = as §3, with “plasma” for “tumor tissue”; type: ADME, organism-based; settings: in vivo; method in brief: as §4

T2 sequence (P40763 whole entry): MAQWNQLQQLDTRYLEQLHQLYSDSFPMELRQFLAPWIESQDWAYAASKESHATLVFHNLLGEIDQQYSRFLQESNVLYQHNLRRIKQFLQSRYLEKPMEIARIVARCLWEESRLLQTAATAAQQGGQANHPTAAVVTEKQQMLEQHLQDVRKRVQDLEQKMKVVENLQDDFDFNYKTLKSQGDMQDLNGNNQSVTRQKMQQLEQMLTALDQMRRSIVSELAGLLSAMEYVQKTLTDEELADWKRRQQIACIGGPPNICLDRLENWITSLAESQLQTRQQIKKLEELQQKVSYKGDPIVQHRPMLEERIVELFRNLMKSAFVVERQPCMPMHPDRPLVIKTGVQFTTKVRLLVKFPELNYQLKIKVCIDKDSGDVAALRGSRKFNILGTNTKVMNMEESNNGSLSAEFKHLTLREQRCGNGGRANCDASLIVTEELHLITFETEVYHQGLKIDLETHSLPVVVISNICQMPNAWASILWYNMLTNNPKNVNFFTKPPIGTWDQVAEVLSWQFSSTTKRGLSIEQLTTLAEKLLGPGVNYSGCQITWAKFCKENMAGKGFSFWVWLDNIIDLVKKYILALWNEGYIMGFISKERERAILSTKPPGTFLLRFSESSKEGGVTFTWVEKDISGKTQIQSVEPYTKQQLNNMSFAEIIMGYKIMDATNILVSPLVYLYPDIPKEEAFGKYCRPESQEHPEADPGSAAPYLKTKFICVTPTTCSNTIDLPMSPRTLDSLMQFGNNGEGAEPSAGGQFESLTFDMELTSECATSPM
Protein cereblon/Signal transducer and activator of transcription 4 (Homo sapiens), sequence (Q14765 whole entry, looked up): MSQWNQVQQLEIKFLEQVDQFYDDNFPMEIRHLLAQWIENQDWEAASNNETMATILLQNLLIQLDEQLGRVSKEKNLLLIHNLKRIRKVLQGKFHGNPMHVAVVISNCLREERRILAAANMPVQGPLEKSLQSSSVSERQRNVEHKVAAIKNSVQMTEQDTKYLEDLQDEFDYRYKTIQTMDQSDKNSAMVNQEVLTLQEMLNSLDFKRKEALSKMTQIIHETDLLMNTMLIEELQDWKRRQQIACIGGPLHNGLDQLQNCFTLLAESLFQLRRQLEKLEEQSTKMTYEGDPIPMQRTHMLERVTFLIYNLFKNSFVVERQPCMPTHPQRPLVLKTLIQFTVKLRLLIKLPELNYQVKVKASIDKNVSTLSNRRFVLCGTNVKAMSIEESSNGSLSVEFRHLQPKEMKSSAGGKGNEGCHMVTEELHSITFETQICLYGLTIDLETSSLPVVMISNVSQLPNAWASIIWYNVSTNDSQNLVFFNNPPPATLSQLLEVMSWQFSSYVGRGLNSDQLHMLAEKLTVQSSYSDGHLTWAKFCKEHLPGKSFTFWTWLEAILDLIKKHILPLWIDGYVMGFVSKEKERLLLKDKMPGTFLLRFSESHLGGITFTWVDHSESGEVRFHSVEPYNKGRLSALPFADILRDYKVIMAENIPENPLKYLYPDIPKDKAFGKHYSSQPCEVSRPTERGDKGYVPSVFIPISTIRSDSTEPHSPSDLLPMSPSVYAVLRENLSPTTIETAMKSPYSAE
Protein cereblon/Signal transducer and activator of transcription 4 (Homo sapiens), sequence (Q96SW2 whole entry, looked up): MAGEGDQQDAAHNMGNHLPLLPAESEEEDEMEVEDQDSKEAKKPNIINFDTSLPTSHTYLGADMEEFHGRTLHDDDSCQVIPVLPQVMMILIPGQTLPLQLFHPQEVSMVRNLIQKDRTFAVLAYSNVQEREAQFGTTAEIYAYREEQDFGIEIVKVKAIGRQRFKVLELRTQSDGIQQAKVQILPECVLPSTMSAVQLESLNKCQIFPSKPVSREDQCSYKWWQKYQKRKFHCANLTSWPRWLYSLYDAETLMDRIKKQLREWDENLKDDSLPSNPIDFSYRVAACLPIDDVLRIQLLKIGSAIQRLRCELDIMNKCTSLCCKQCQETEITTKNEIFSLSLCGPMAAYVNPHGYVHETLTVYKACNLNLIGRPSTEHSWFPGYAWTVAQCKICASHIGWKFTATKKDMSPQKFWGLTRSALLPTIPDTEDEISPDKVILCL
Protein cereblon/Signal transducer and activator of transcription 3, sequence (P40763 whole entry): as the sequence (P40763 whole entry) above
Protein cereblon/Signal transducer and activator of transcription 3, sequence (Q96SW2 whole entry): as the sequence (Q96SW2 whole entry, looked up) above

| SMILES | Kd [1] | Activity (Mus musculus [2]) | DC50 [3] | DC50 [4] | Activity [5] | Stabilty [6] | Activity (Mus musculus [7]) | Activity [8] | Activity [9] | Drug uptake [10] | Drug metabolism [11] | Activity [12] | DC50 [13] | Drug uptake [14] |
| --- | --- | --- | --- | --- | --- | --- | --- | --- | --- | --- | --- | --- | --- | --- |
| NC(=O)CC[C@H](NC(=O)[C@@H]1CC[C@@H]2CCN(C(=O)CCCCCC#Cc3cccc4c3CN(C3CCC(=O)NC3=O)C4=O)C[C@H](NC(=O)c3cc4cc(C(=O)P(=O)(O)O)ccc4[nH]3)C(=O)N21)C(=O)NC(c1ccccc1)c1ccccc1 (some centres undefined) | > 0.01 µM | Active | 0.12 µM | 1.2 µM | Active | Stable | Active | – | – | – | – | – | – | – |
| NC(=O)CC[C@H](NC(=O)[C@@H]1CC[C@@H]2CCN(C(=O)CCCCCC#Cc3cccc4c3CN(C3CCC(=O)NC3=O)C4=O)C[C@H](NC(=O)c3cc4cc(C(F)(F)P(=O)(O)O)ccc4[nH]3)C(=O)N21)C(=O)NC(c1ccccc1)c1ccccc1 (some centres undefined) | – | – | – | – | – | – | – | inactive | inactive | 396 ng/g | 50% | inactive | 0.061 µM | 305 ng/mL |
